Where only a bound is given, the exact number is not on record here.

For series [1], the target named is JAK1 (Homo sapiens, UniProt P23458). Put plainly: Kinase inhibition assay. The format is biochemical.
Series [2] has as its target JAK3 (Homo sapiens, UniProt P52333). The experiment in a line: Kinase inhibition assay. The format is biochemical.
Series [3] addresses HDAC1 (Homo sapiens, UniProt Q13547). The experiment in a line: In vitro HDAC enzyme assay. In kind it is biochemical.
For series [4], the target named is HDAC2 (Homo sapiens, UniProt Q92769). Put plainly: In vitro HDAC enzyme assay. In kind it is biochemical.
Series [5] concerns the target HDAC7 (Homo sapiens, UniProt Q8WUI4). The experiment in a line: In vitro HDAC enzyme assay. The format is biochemical.
Series [6] deals with HDAC8 (Homo sapiens, UniProt Q9BY41). The experiment in a line: In vitro HDAC enzyme assay. In kind it is biochemical.
Series [7] concerns the target HDAC11 (Homo sapiens, UniProt Q96DB2). Put plainly: In vitro HDAC enzyme assay. The format is biochemical.
In series [8] the test system is MDA-MB-231. The experiment in a line: cells. The format is cell-based. The conditions noted are these: Homo sapiens, MDA-MB-231, read-out: Antiproliferative effect IC50, MDA-MB-231.
Series [9] relates to RPMI-8226. Put plainly: cells. The format is cell-based. The conditions noted are these: Homo sapiens, RPMI-8226, read-out: Antiproliferative effect IC50, RPMI-8226.
Series [10] deals with RPMI-8226 cells. The experiment in a line: Apoptosis assay. As to conditions: 1 μM, 48 h, flow cytometry. In kind it is cell-based, human. For orientation: In flow cytometry, cells or beads pass a laser one at a time.
Series [11] in a line: Microsomal stability assay. In kind it is in vitro ADME. As to conditions: human, human liver microsomes, pH 7.4. In outline:
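Human liver microsomes at 0.8 mg/mL, with magnesium chloride and potassium phosphate buffer (pH 7.4), incubated with test compound at 0.5 μM. Mix prewarmed 5 min at 37 °C, then started with NADPH. Stopped at 0, 5, 10, 15, 30, 60 or 90 min with ice-cold ethyl acetate, spun 4000 rpm for 10 min at 4 °C. Supernatant analysed by LC-MS/MS and half-life determined.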

The subject of series [12] is CCRF-CEM. The experiment in a line: NCI-60 screening, CCRF-CEM. The format is cell-based. As to conditions: Homo sapiens, read-out: GI50, CCRF-CEM.
The test system of series [13] is K-562. Put plainly: NCI-60 screening, K-562. The format is cell-based. The conditions noted are these: Homo sapiens, K562, read-out: GI50, K-562.
Series [14] concerns EKVX. Put plainly: NCI-60 screening, EKVX. In kind it is cell-based. As to conditions: Homo sapiens, read-out: GI50, EKVX.
Series [15] relates to HCT-15. The experiment in a line: NCI-60 screening, HCT-15. In kind it is cell-based. As to conditions: Homo sapiens, HCT-15, read-out: GI50, HCT-15.
Series [16] has as its system LOX IMVI. Put plainly: NCI-60 screening, LOX IMVI. As to conditions: Homo sapiens, read-out: GI50, LOX IMVI. In kind it is cell-based.
For series [17], the system named is M14. The experiment in a line: NCI-60 screening, M14. The conditions noted are these: Homo sapiens, M14, read-out: GI50, M14. In kind it is cell-based.
Series [18] relates to UACC-257. Put plainly: NCI-60 screening, UACC-257. In kind it is cell-based. The conditions noted are these: Homo sapiens, UACC-257, read-out: GI50, UACC-257.
The test system of series [19] is MDA-MB-231/ATCC. The experiment in a line: NCI-60 screening, MDA-MB-231/ATCC. The format is cell-based. As to conditions: Homo sapiens, MDA-MB-231, read-out: GI50, MDA-MB-231/ATCC.
Series [20] deals with HS 578 T. The experiment in a line: NCI-60 screening, HS 578 T. In kind it is cell-based. The conditions noted are these: Homo sapiens, read-out: GI50, HS 578 T.

Sequence of HDAC1 (Q13547 whole entry): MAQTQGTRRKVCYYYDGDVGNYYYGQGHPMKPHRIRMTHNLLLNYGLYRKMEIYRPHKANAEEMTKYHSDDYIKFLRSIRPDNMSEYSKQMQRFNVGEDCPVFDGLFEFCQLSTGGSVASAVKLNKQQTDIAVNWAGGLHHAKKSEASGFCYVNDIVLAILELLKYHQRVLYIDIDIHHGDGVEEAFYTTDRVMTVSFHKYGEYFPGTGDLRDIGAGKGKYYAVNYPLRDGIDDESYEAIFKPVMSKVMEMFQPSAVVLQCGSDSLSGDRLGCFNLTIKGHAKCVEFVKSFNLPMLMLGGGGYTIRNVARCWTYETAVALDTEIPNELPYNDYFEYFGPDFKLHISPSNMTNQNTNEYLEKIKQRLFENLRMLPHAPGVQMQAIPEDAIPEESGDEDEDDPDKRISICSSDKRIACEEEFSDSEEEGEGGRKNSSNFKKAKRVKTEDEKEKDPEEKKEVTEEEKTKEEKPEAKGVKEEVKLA
Sequence of HDAC2 (Q92769 whole entry): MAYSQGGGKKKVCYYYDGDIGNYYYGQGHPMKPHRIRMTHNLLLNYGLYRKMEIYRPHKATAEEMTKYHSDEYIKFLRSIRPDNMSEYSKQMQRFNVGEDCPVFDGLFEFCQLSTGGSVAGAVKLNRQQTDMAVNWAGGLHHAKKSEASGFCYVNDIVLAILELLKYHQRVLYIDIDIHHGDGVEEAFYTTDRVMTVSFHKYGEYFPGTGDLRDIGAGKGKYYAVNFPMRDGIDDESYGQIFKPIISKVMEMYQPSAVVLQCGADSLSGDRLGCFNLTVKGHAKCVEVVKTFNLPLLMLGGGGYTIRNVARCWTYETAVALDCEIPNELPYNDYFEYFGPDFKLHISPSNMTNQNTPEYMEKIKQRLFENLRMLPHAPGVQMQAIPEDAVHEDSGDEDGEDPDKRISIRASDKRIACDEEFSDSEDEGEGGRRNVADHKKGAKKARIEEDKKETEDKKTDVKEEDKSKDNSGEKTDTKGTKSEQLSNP
Sequence of JAK3 (P52333 whole entry): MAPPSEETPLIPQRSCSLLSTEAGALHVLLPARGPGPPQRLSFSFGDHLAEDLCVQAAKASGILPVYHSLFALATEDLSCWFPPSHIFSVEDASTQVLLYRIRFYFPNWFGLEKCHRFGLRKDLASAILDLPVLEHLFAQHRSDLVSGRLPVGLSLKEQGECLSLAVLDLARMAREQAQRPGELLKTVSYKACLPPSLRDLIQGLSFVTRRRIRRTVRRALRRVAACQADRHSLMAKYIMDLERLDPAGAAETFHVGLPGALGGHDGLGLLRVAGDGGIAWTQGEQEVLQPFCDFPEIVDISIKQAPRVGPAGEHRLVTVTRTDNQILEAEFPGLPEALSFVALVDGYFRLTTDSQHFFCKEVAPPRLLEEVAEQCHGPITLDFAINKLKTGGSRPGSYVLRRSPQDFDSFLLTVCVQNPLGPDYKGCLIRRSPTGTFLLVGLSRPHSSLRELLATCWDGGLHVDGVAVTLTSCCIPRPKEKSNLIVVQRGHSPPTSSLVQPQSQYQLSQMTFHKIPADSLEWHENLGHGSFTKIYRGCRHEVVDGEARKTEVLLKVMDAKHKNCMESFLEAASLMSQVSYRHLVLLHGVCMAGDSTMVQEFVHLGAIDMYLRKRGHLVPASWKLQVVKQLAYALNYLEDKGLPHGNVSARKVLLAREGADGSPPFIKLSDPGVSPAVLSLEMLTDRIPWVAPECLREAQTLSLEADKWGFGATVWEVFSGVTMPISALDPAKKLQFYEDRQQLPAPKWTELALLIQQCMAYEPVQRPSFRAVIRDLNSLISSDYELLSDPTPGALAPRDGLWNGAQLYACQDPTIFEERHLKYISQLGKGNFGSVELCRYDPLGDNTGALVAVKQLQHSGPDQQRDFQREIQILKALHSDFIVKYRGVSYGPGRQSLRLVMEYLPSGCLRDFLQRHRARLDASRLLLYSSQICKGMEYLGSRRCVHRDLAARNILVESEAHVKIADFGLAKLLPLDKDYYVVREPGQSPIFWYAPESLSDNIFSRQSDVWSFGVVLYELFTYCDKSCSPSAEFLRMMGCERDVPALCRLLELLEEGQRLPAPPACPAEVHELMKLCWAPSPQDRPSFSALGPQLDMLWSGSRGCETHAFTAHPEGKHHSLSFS
Sequence of JAK1 (P23458 whole entry): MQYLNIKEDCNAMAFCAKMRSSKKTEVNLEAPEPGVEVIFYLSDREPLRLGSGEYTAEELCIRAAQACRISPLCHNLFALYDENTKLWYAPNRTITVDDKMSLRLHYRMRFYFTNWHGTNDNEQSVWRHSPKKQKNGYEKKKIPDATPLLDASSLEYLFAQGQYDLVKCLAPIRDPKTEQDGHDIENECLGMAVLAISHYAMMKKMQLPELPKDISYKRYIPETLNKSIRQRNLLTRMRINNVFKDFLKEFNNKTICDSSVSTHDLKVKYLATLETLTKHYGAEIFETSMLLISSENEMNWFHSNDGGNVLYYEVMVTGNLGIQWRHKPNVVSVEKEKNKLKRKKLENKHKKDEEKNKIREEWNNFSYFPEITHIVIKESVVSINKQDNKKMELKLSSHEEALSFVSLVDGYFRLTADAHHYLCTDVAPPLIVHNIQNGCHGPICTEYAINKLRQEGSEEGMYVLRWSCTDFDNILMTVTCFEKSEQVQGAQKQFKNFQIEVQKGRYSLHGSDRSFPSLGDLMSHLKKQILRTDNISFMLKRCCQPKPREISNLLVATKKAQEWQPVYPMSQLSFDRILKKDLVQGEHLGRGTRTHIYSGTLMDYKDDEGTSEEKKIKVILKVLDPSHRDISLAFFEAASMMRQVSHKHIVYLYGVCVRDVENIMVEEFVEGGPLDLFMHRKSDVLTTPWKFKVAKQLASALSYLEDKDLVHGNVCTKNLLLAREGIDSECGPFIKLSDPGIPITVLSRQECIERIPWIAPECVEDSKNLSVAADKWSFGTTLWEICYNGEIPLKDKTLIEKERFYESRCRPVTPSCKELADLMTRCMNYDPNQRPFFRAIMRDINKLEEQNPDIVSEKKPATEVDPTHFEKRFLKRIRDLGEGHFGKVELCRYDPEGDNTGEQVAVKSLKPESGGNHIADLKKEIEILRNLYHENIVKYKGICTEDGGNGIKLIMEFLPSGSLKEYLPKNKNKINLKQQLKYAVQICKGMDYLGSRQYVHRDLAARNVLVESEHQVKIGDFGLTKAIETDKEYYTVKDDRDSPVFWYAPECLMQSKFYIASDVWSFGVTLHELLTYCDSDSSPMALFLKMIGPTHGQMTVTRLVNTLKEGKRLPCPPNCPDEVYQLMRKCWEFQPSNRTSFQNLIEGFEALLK
Sequence of HDAC7 (Q8WUI4 whole entry): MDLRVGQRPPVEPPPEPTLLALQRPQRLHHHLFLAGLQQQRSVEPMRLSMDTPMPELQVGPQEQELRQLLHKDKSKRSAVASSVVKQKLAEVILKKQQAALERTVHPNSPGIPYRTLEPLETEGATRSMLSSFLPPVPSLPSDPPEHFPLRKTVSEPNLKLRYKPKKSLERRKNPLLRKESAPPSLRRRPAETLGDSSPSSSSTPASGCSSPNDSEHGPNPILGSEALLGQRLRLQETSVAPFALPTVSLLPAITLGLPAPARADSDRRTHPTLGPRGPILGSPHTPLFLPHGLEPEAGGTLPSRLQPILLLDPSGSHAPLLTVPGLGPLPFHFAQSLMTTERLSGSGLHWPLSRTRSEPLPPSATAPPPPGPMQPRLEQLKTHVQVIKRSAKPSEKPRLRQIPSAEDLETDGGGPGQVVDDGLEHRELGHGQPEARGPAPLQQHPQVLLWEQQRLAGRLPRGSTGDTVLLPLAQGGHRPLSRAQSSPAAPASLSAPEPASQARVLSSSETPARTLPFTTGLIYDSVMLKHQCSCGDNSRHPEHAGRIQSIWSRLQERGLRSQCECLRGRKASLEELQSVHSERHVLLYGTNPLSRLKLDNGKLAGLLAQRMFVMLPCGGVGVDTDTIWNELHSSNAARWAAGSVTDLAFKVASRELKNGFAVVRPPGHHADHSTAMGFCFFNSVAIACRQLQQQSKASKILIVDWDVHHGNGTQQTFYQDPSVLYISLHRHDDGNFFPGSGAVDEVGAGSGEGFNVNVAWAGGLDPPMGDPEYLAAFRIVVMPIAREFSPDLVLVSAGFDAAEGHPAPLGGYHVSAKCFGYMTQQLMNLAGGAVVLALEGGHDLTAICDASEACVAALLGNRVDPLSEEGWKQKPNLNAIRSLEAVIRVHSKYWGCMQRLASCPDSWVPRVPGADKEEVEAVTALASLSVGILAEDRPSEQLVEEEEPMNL
Sequence of HDAC8 (Q9BY41 whole entry): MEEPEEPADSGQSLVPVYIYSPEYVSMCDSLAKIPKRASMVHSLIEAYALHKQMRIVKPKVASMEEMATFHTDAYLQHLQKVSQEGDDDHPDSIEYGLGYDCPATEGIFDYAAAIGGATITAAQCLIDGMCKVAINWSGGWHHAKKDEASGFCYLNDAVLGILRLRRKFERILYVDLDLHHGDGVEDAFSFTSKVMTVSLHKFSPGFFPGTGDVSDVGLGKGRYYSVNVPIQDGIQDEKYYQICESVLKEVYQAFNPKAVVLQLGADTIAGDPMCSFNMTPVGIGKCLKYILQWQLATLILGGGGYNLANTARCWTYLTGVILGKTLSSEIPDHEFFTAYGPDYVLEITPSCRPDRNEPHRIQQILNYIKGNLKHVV
Sequence of HDAC11 (Q96DB2 whole entry): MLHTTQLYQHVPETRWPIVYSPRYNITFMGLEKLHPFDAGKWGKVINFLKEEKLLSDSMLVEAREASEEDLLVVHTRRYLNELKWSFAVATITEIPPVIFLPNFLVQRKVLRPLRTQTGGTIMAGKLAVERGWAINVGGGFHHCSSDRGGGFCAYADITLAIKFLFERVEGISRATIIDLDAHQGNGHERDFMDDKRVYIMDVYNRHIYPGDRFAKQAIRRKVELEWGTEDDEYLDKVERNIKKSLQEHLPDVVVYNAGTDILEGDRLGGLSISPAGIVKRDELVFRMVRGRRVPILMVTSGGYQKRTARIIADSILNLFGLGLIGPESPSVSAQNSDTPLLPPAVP

As usually defined, the IC50 is the concentration that inhibits the measured activity by half. In general, half-life refers to the time in which the quantity being followed falls by half. Higher therefore signals slow decline. Take `O=C(NO)c1ccc(CNc2nc3cccc(-c4ccc5c(c4)OCO5)n3n2)cc1` [Compound 19, 4-(((5-(Benzo[d][1, 3]dioxol-5-yl)-[1,2, 4]triazolo[1,5-a]pyridin-2-yl)amino)methyl)-N-hydroxybenzamide]: the IC50 is 165 ± 13 nM in series [1]; above 10000 nM in series [2]; 25.4 ± 1.2 nM in [3]; 36.5 ± 0.95 nM in series [4]; 715 ± 33.5 nM in [5]; 640 ± 28.3 nM in series [6]. Further, the IC50 in series [7] was 1400 ± 102 nM; in [8] it was 750 ± 30 nM; in series [9] it was 120 ± 10 nM. Moreover, the “JAK3 IC50” value in series [2] (duplicate, SD <15%) is listed as “very poor inhibitory activities”. For the same compound, the “Fold weaker on HDAC1 than HDAC6” value in series [3] (IC50 HDAC1 vs HDAC6) is recorded as around 6 fold. Further, the “Fold weaker on HDAC2 than HDAC6” value in [4] (IC50 HDAC2 vs HDAC6) is around 8.5 fold. Besides, in series [10], the “Induction of RPMI-8226 cells apoptosis” value was found to be 85.3%. Besides, the half-life at 0.5 μM in [11] is 14.5 h. Besides, the GI50 in [12] is 310 nM; in series [13], 320 nM; in [14] it was 780 nM; in series [15] it was 690 nM; in [16], 690 nM; in series [17], 550 nM. Also, the values for the GI50 in series [18], in series [19] and in [20] were 360 nM, 690 nM and 140 nM, respectively.

These data come from PMC11463018 (Journal of Enzyme Inhibition and Medicinal Chemistry, 2024).
